Screens deposited in PubChem by several laboratories.
An excerpt weighted towards active compounds, which were near 2.2% of everything screened.
PMI act satM6P = activators of human phosphomannose isomerase at near-saturating mannose 6-phosphate; activation factor at 20 µM; P34949; 0.34% of 190,000 active; coupled PMI enzyme assay, resazurin fluorescence, 20 min; hits give high values; 1 = untreated enzyme, 0 = substrate-free blank;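 active = activation factor of 2 or more at 20 µM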
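Material: human phosphomannose isomerase with PGI, G6PDH, diaphorase coupling enzymes. Quantity: 15 ng/mL PMI. Medium: HEPES pH 7.4 buffer with MgCl2 and Tween-20. Reagent: Near-saturating mannose-6-phosphate, 1.0 mM. Compound: 20 µM single dose. Times: enzyme reaction with compound 20 min at room temperature. Detection: resorufin fluorescence at Ex 544/Em 590 nm.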
G6PDH counter = L. mesenteroides G6PDH inhibition counter-screen. Purified L. mesenteroides G6PDH, diaphorase/resazurin coupled fluorescence, 45 min. inhibition, % at 5 µM. 0.12% of 200,000 active. AID 1020; in the data active = inhibition above about 50%
Diaphorase inh = inhibits diaphorase or chemically oxidizes, flagging diaphorase assay artifacts | diaphorase resazurin-to-resorufin fluorescence, NADH, 16 min; bacterial (C. kluyveri) enzyme, not human | inhibition, % at 20 µM | 0.69% of 190,000 active;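 active = primary screen inhibition at 20 µM above a set limit, cut at about 50% in these data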
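Test system: diaphorase enzyme from Clostridium kluyveri; amount: diaphorase at 0.14 U/mL in enzyme working solution; detection: fluorescence of resorufin formed from resazurin, Ex 544/Em 590 nm; times: reaction incubation of 16 min at room temperature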
PMI act = increases human mannose-6-phosphate isomerase activity. purified human PMI, coupled resazurin fluorescence, 20 min; hits give high values; 1 = vehicle control, 0 substrate-free wells. activation factor at 20 µM. 0.005% of 190,000 active. AID 1214;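 active = activation factor of 2 or more at 20 µM, relative to plate controls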
Diaphorase act = counter-screen for diaphorase-based assays: diaphorase activators and chemical reducers | activation factor at 20 µM | 0.005% of 190,000 active | Diaphorase/resazurin coupled assay, resorufin fluorescence, 16 min; hits give high values; 1 = vehicle wells, 0 = NADH-free wells | AID 1229;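 active = diaphorase activity raised at least twofold by the compound at 20 µM; inactive = activation factor below 2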
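Assay system: bacterial diaphorase enzyme (C. kluyveri) / Input: enzyme 0.07 U/mL final / Medium: 50 mM HEPES pH 7.4 with 4.542 mM MgCl2, 0.005% Tween 20 / Doses: single compound dose of 20 µM, 1% DMSO final / Incubation: 16 min enzyme reaction, ambient temperature / Signal: fluorescence, excitation 544 nm and emission 590 nm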
ROMK primary = modulates human ROMK potassium channel activity. P48048. Tet-inducible ROMK, thallium flux fluorescence; actives lie on both sides. B-score at 10 µM. 2% of 130,000 active;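 active = signal ratio slope over the read window, or its plate-corrected B-score, at least 3 SD from the plate mean, either direction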;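 note: B-score of the F/F0 ratio slope over 7 to 12 s after thallium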
Target sequence (P48048 whole entry, looked up): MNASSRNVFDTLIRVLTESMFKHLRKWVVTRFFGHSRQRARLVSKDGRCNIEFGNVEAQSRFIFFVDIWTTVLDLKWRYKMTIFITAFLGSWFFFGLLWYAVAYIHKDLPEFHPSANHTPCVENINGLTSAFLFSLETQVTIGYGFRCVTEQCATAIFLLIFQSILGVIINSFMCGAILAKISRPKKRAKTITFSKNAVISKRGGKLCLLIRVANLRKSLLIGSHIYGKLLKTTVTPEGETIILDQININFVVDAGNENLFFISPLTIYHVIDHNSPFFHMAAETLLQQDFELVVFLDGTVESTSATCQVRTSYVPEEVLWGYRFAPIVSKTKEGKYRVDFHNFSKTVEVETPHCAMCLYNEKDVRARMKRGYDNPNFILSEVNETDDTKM
ROMK hit retest = retested hit modulating human ROMK potassium channel | shares compounds with ROMK primary | ROMK thallium flux, fluorescence ratio; hits give low values | normalized thallium flux (F/F0 slope) at 10 µM | 54% of 3,000 active | AID 1917;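 active = Flux at 10 µM at least 3 SD below or above vehicle control mean in one or both replicates; inconclusive = no clear call, values can overlap the other calls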
Each line names hits and unclear results; the compound was inactive in the other large screens (follow-up assays come after a bar, where shown).

O=C(NCCOc1ccccc1)C(=O)NCC1CCCO1 (centres undefined)	none
COc1ccc(Cn2c(-c3ccc(OC)cc3)nc3ccccc32)cc1	ROMK primary -2.51 | ROMK hit retest inconclusive
NC(=O)C1=NOC(CNc2ncc(C(F)(F)F)cc2Cl)C1 (centres undefined)	ROMK primary 2.4 | ROMK hit retest inactive
CN=c1scc(C)n1/N=C/c1ccc(O)cc1O	none (no result: ROMK primary) | ROMK hit retest inconclusive
CC1CN(c2ccc(C(=O)c3ccccc3C(=O)O)cc2[N+](=O)[O-])CC(C)O1 (centres undefined)	none
COc1cccc(CC2(CO)CCCN(C(=O)c3cc[n+]([O-])cc3)C2)c1 (centres undefined)	none
Cn1ncc(C(N)=O)c1NC(=S)NC(=O)c1ccc(Br)o1	ROMK primary 1 | ROMK hit retest inactive
CCc1ccc(NC(=O)COC(=O)C2(c3ccc(Cl)cc3)CCCC2)cc1	none (no result: ROMK primary)
O=C(c1ccc(Cl)c(S(=O)(=O)N2CCOCC2)c1)N(c1ccccn1)C1CCCCC1	none
COc1ccccc1N1CCN(CCCCCCOc2ccc(F)cc2)CC1	ROMK primary -4.5 | ROMK hit retest 0.038
COC(=O)/C(=C/c1cn(C)c2ccccc12)[N+](=O)[O-]	none (no result: ROMK primary) | ROMK hit retest 0.042
Cc1ccc(NN2C(=O)C=C(c3ccccc3)C2=O)cc1	none
COc1cc(/C=N/NC(=O)c2ccc(Cl)cc2)ccc1OCC(=O)N1CC(C)OC(C)C1 (centres undefined)	none
CC(C)[C@@H]1CC[C@@H](C)C[C@H]1OC(=O)C[n+]1cc(-c2ccc(Cl)cc2)n2c1CCCCC2	none (no result: PMI act satM6P, G6PDH counter, Diaphorase inh, PMI act, Diaphorase act, ROMK primary) | ROMK hit retest 0.0352
CCCCN(CCCC)CC(O)COc1ccccc1C(=O)Nc1ccccc1 (centres undefined)	ROMK primary -3.5 | ROMK hit retest 0.053
Cc1c([N+](=O)[O-])cc(S(=O)(=O)Nc2ccncc2)cc1[N+](=O)[O-]	ROMK primary -4.19 | ROMK hit retest inactive
Cc1ccc(S(=O)(=O)/N=C2/NC(=O)/C(=C/c3ccccc3)S2)cc1	ROMK primary -4.6 | ROMK hit retest 0.051
Cc1ccc(/C=C(\C#N)C(=O)NCCN2CCOCC2)cc1	ROMK primary -3.2 | ROMK hit retest 0.06
COc1ccccc1CCNCc1ccc(OC)c(OCc2ccccc2)c1	none (no result: ROMK primary) | ROMK hit retest 0.065
O=C(CCCCN1CCCCC1)c1ccc2c(c1)Cc1ccccc1-2	ROMK primary -4.5 | ROMK hit retest 0.064
C=C(C)CSc1nc2sc3c(c2c(=O)n1C1CCCCC1)CCN(C)C3	none (no result: PMI act satM6P, G6PDH counter, Diaphorase inh, PMI act, Diaphorase act, ROMK primary) | ROMK hit retest 0.065
COc1ccc(/C=N/NC(=O)c2c(C)nc3ccc(Br)cn23)cc1OC	none (no result: PMI act satM6P, G6PDH counter, Diaphorase inh, PMI act, Diaphorase act)
CCOC(=O)CSc1nc2c(sc(=S)n2-c2ccc(OCC)cc2)c(=O)[nH]1	none (no result: ROMK primary)
Cc1ccc(S(=O)(=O)Nc2ccccc2C(=O)Nc2nc(-c3ccc(F)cc3)cs2)cc1	none (no result: ROMK primary) | ROMK hit retest 0.057
COc1ccc2[nH]c(C(=O)O)c(NS(=O)(=O)c3ccc(OC)c(OC)c3)c2c1	none
CCOC(=O)C(=Cc1cc(=O)c(OC)co1)C(=O)OCC	ROMK primary -4.1 | ROMK hit retest 0.048
Cc1n[nH]c(C)c1CS(=O)(=O)c1ccccc1	none
Cc1ccccc1CN(C)CC(=O)Nc1c(C)cccc1C(C)C	none
O=C(C1CCN(S(=O)(=O)c2cccc3cccnc23)CC1)N1CCN(c2ccccc2)CC1	none (no result: ROMK primary)
CCN(CC)c1ccc(N=Cc2ccc(N(CC)CC)cc2O)cc1	none (no result: ROMK primary)
CC1=NN2C(=N)/C(=C\c3ccc(SCc4ccccc4)o3)C(=O)N=C2S1	none
c1ccc(N2CCOCCOCCOCCOCCOCC2)cc1	ROMK primary -6.7 | ROMK hit retest inactive
CCCn1cc2c(c1-c1cccc(C)c1)c(=O)n(C)c(=O)n2C	none (no result: ROMK primary)
Cc1ccc(/C=N/n2c(-c3cccnc3)n[nH]c2=S)s1	none (no result: ROMK primary)
C/[N+]([O-])=C\c1coc2ccccc2c1=O	none
CCN(CC)c1ccc(C=Nc2ccc(N(C)C)cc2)c(O)c1	ROMK primary -2.7 | ROMK hit retest inconclusive
CCCC(c1nnnn1C1CCCCC1)N1CCN(C2CCCC2)CC1 (centres undefined)	none (no result: ROMK primary)
Clc1ccccc1Cc1noc(CN2CCN(Cc3ccccn3)CC2)n1	none
CCCCC1CC(CSC(=N)N)OC1=O (centres undefined)	none (no result: ROMK primary)
CCc1nccn1Cc1cc(C=O)ccc1OC	none
COc1cc(CC(=O)Nc2cc(S(C)(=O)=O)ccc2Cl)cc(OC)c1OC	none
O=C1/C(=C/c2cccnc2)CC/C1=C\c1cccnc1	none
O=C(c1ccc([N+](=O)[O-])cc1)N1CCSC1c1ccc(Cl)cc1 (centres undefined)	ROMK primary -3.3 | ROMK hit retest inconclusive
CCOC(=O)NC(Nc1sc2c(c1C(=O)OC)CCN(C)C2)(C(F)(F)F)C(F)(F)F	none | ROMK hit retest inactive
COc1ccc(CCNC(=O)CCC(=O)Nc2nnc(C(C)C)s2)cc1OC	none
COc1ccc2[nH]c(=O)c(CN(CC3CCCO3)C(=O)Nc3ccc(F)cc3)cc2c1 (centres undefined)	none (no result: ROMK primary) | ROMK hit retest 0.0613
CCOC(=O)CSC1=C(C#N)C(c2ccccc2OCC)C(C#N)C(=O)N1 (centres undefined)	ROMK primary 3.22 | ROMK hit retest inactive
CCOCCCNC(=O)/C(C#N)=C/c1ccc(Cl)c([N+](=O)[O-])c1	ROMK primary -4.2 | ROMK hit retest 0.033
COc1cc(C(=O)NCC(=O)N/N=C/c2ccc(OC(=O)c3ccco3)cc2)cc(OC)c1OC	none
CN(CC1CCCO1)S(=O)(=O)c1ccc(C(=O)Nc2nc(-c3ccccn3)cs2)cc1 (centres undefined)	none (no result: ROMK primary) | ROMK hit retest inactive
Cc1cc(C(=O)Nc2ccc(OCc3ccccc3)cc2)c(C)o1	none
O=C(c1ccc(-n2c(SCc3cccc(F)c3)nc3ccccc3c2=O)cc1)N1CCOCC1	ROMK primary -3.41 | ROMK hit retest 0.0595
COc1cc2c(cc1OC)C1=CC(=O)C(=O)N1C(C)(C)C2	none
CN(C)c1ccc(/C=C2\CCC/C(=C\c3ccccc3)C2=O)cc1	none (no result: ROMK primary) | ROMK hit retest inconclusive
CN1CCN(CCCN2c3ccccc3Sc3ccc(Cl)cc32)CC1	none (no result: ROMK primary) | ROMK hit retest 0.048
CCn1ncc(NC(=S)NCCc2ccc(OC)c(OC)c2)c1C(N)=O	none
CCOc1ccc2[nH]c(=O)c(CN(Cc3ccco3)C(CC)c3nnnn3Cc3ccccc3)cc2c1 (centres undefined)	none (no result: ROMK primary) | ROMK hit retest inactive
CCOC(=O)N1CCN(S(=O)(=O)c2cc([N+](=O)[O-])ccc2C)CC1	none
COCCCNC(=O)c1cn(CC(C)C)c(=O)c2c1c1ccccc1n2C	none
Cc1ccc2cc(C#N)c(NCCNC(=O)C3CCC3)nc2c1C	none
O=C(CSc1ccc(-c2ccco2)nn1)NC1CCCC1	none (no result: ROMK primary) | ROMK hit retest inactive
CC(=O)N1CCC(=NNc2nc3ccccc3[nH]2)CC1	none
